ChEMBL document CHEMBL5712897, “EZH2 inhibits autophagic cell death of aortic vascular smooth muscle cells to affect aortic dissection” (2018)
The source made the active and inactive calls.

How the values were obtained:
[1] = molecular target: Histone-lysine N-methyltransferase EZH2 (Mus musculus) (UniProt Q61188); experiment: Inhibition of EZH2 in mouse MOVAS cells transfected with shATG5 assessed as increase in LC3-II expression at 5 uM by Western blot analysis; format: cell-based
Outline: (§1)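 Total protein from MOVAS cells extracted in RIPA buffer. 20 μg per lane resolved by SDS-PAGE and transferred to PVDF. Blocked in 5% non-fat milk, primary antibody overnight at 4 °C, then peroxidase-conjugated secondary and chemiluminescence imaging. Normalized to GAPDH or β-actin loading control. n = 4; mean ± SD versus DMSO, two-tailed t-test.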

[2] = molecular target: Histone-lysine N-methyltransferase EZH2 (Mus musculus) (UniProt Q61188); experiment: Inhibition of EZH2 in mouse MOVAS cells assessed as increase in ATG5 expression at 5 uM measured after 24 hrs by Western blot analysis; format: cell-based; outline: as §1
[3] = molecular target: Histone-lysine N-methyltransferase EZH2 (Mus musculus) (UniProt Q61188); experiment: Inhibition of EZH2 in mouse MOVAS cells assessed as reduction in H3K27me2 level at 5 uM measured after 24 hrs by Western blot analysis; format: cell-based; outline: as §1
[4] = molecular target: Histone-lysine N-methyltransferase EZH2 (Mus musculus) (UniProt Q61188); experiment: Inhibition of EZH2 in mouse MOVAS cells assessed as reduction in H3K27me3 level at 5 uM measured after 24 hrs by Western blot analysis; format: cell-based; outline: as §1
[5] = molecular target: Histone-lysine N-methyltransferase EZH2 (Mus musculus) (UniProt Q61188); experiment: Inhibition of EZH2 in mouse MOVAS cells over-expressing AKT assessed as increase in LC3-II expression at 5 uM measured after 24 hrs by Western blot analysis; format: cell-based; outline: as §1
[6] = molecular target: Histone-lysine N-methyltransferase EZH2 (Mus musculus) (UniProt Q61188); experiment: Inhibition of EZH2 in mouse MOVAS cells transfected with shATG7 assessed as increase in LC3-II expression at 5 uM by Western blot analysis; format: cell-based; outline: as §1
[7] = molecular target: Histone-lysine N-methyltransferase EZH2 (Mus musculus) (UniProt Q61188); experiment: Inhibition of EZH2 in mouse MOVAS cells transfected with shATG5 assessed as reduction in cell count at 5 uM measured up to 48 hrs by cell counting method; format: cell-based
Outline: (§2)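 MOVAS cells serum-starved 12 h in DMEM/high glucose, then 2×10^5 cells seeded in six-well plates in medium with 10% FBS. Trypsinized at 12, 24, 36 and 48 h and counted by a single blinded observer. Three replicate wells (n = 3); mean ± SD, two-tailed t-test.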

[8] = molecular target: Histone-lysine N-methyltransferase EZH2 (Mus musculus) (UniProt Q61188); experiment: Inhibition of EZH2 in mouse MOVAS cells assessed as effect on mTOR phosphorylation at 5 uM measured after 24 hrs by Western blot analysis; format: cell-based; outline: as §1
[9] = Induction of apoptosis in mouse MOVAS cells assessed as early apoptotic cells at 5 uM by flow cytometry; format: functional
Outline: (§3)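 Trypsinized MOVAS cells stained with a PE Annexin V apoptosis detection kit and analysed by flow cytometry, which separated early and late apoptotic populations. Mean ± SD; two-tailed Student's t-test.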

[10] = Induction of apoptosis in mouse MOVAS cells assessed as late apoptotic cells at 5 uM by flow cytometry; format: functional; outline: as §3
[11] = molecular target: Histone-lysine N-methyltransferase EZH2 (Mus musculus) (UniProt Q61188); experiment: Inhibition of EZH2 in mouse MOVAS cells transfected with shATG5 assessed as reduction in cell count at 5 uM measured after 48 hrs by light microscopy; format: cell-based
Outline: (§4)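 Mouse MOVAS VSMCs imaged by light microscopy after 48 h of the indicated treatments (scale bar 200 μm). Lentivirally modified cells were selected with puromycin 2 μg/ml after 48 h infection. Treatments were inhibitor 5 μM, DMSO vehicle, or PD98059 50 μM.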

[12] = molecular target: Histone-lysine N-methyltransferase EZH2 (Mus musculus) (UniProt Q61188); experiment: Inhibition of EZH2 in mouse MOVAS cells assessed as reduction in cell count at 5 uM measured after 48 hrs in presence of MEK1 inhibitor PD98059 by cell counting method; format: cell-based; outline: as §2
[13] = molecular target: Histone-lysine N-methyltransferase EZH2 (Mus musculus) (UniProt Q61188); experiment: Inhibition of EZH2 in mouse MOVAS cells assessed as effect on AMPKalpha phosphorylation at 5 uM measured after 24 hrs by Western blot analysis; format: cell-based; outline: as §1
[14] = molecular target: Histone-lysine N-methyltransferase EZH2 (Mus musculus) (UniProt Q61188); experiment: Inhibition of EZH2 in mouse MOVAS cells assessed as increase in ERK1/2 phosphorylation at 5 uM measured after 6 hrs in presence of MEK1 inhibitor PD98059 by Western blot analysis; format: cell-based; outline: as §1
[15] = molecular target: Histone-lysine N-methyltransferase EZH2 (Mus musculus) (UniProt Q61188); experiment: Inhibition of EZH2 in mouse MOVAS cells assessed as elevation of LC3-II expression at 5 uM in presence of chloroquine by Western blot analysis; format: cell-based; outline: as §1
[16] = molecular target: Histone-lysine N-methyltransferase EZH2 (Mus musculus) (UniProt Q61188); experiment: Inhibition of EZH2 in mouse MOVAS cells assessed as reduction in cell number at 5 uM measured at 24 hrs by cell counting method; format: cell-based; outline: as §2
[17] = molecular target: Histone-lysine N-methyltransferase EZH2 (Mus musculus) (UniProt Q61188); experiment: Inhibition of EZH2 in mouse MOVAS cells over-expressing AKT assessed as reduction in cell count at 5 uM by cell counting method; format: cell-based; outline: as §2
[18] = molecular target: Histone-lysine N-methyltransferase EZH2 (Mus musculus) (UniProt Q61188); experiment: Inhibition of EZH2 in mouse MOVAS cells assessed as elevation of LC3-II expression at 5 uM in presence of chloroquine and rapamycin by Western blot analysis; format: cell-based; outline: as §1
MOVAS [19] = experiment: Cell cycle arrest in mouse MOVAS cells assessed as effect on G0/G1-phase cell population at 5 uM by flow cytometry; format: functional, cell-based
Outline: (§5)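 MOVAS mouse aortic SMCs (about 2–5×10^6) harvested by trypsin, washed twice in PBS, fixed overnight at 4 °C in cold 70% ethanol, then stained 2 h in the dark with RNase A (0.3 mg) and propidium iodide (0.015 mg). Cell-cycle phase distribution read by flow cytometry. Data are mean ± SD, compared by two-tailed t-test.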

MOVAS [20] = experiment: Cell cycle arrest in mouse MOVAS cells assessed as effect on G2/M-phase cell population at 5 uM by flow cytometry; format: functional, cell-based; outline: as §5
MOVAS [21] = experiment: Cell cycle arrest in mouse MOVAS cells assessed as effect on S-phase cell population at 5 uM by flow cytometry; format: functional, cell-based; outline: as §5
[22] = molecular target: Histone-lysine N-methyltransferase EZH2 (Mus musculus) (UniProt Q61188); experiment: Inhibition of EZH2 in mouse MOVAS cells over-expressing AKT assessed as reduction in H3K27me3 level at 5 uM measured after 24 hrs by Western blot analysis; format: cell-based; outline: as §1
[23] = molecular target: Histone-lysine N-methyltransferase EZH2 (Mus musculus) (UniProt Q61188); experiment: Inhibition of EZH2 in mouse MOVAS cells assessed as cell injury at 5 uM measured after 48 hrs by LDH release assay; format: cell-based
Outline: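 Mouse MOVAS VSMCs exposed to inhibitor for 48 h. Cell injury quantified as percentage of injured cells from released LDH using a cytotoxicity LDH kit. n = 6; mean ± SD versus DMSO, two-tailed t-test.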

[24] = molecular target: Histone-lysine N-methyltransferase EZH2 (Mus musculus) (UniProt Q61188); experiment: Inhibition of EZH2 in mouse MOVAS cells assessed as increase in ERK1/2 phosphorylation at 5 uM measured after 6 hrs by Western blot analysis; format: cell-based; outline: as §1
[25] = molecular target: Histone-lysine N-methyltransferase EZH2 (Mus musculus) (UniProt Q61188); experiment: Inhibition of EZH2 in mouse MOVAS cells assessed as reduction in AKT phosphorylation at 5 uM measured after 24 hrs by Western blot analysis; format: cell-based; outline: as §1
[26] = molecular target: Histone-lysine N-methyltransferase EZH2 (Mus musculus) (UniProt Q61188); experiment: Inhibition of EZH2 in mouse MOVAS cells transfected with shATG7 assessed as reduction in cell count at 5 uM measured after 48 hrs by light microscopy; format: cell-based; outline: as §4
[27] = molecular target: Histone-lysine N-methyltransferase EZH2 (Mus musculus) (UniProt Q61188); experiment: Inhibition of EZH2 in mouse MOVAS cells assessed as reduction in cell count at 5 uM measured after 48 hrs in presence of MEK1 inhibitor PD98059 by light microscopy; format: cell-based; outline: as §4
[28] = molecular target: Histone-lysine N-methyltransferase EZH2 (Mus musculus) (UniProt Q61188); experiment: Inhibition of EZH2 in mouse MOVAS cells transfected with shATG7 assessed as reduction in cell count at 5 uM measured up to 48 hrs by cell counting method; format: cell-based; outline: as §2
[29] = molecular target: Histone-lysine N-methyltransferase EZH2 (Mus musculus) (UniProt Q61188); experiment: Inhibition of EZH2 in mouse MOVAS cells over-expressing AKT assessed as reduction in cell count at 5 uM by light microscopy; format: cell-based; outline: as §4
[30] = molecular target: Histone-lysine N-methyltransferase EZH2 (Mus musculus) (UniProt Q61188); experiment: Inhibition of EZH2 in mouse MOVAS cells assessed as increase in ATG7 expression at 5 uM measured after 24 hrs by Western blot analysis; format: cell-based; outline: as §1
[31] = molecular target: Histone-lysine N-methyltransferase EZH2 (Mus musculus) (UniProt Q61188); experiment: Inhibition of EZH2 in mouse MOVAS cells assessed as increase in LC3-II accumulation at 5 uM measured after 24 hrs in presence of MEK1 inhibitor PD98059 by Western blot analysis; format: cell-based; outline: as §1
[32] = molecular target: Histone-lysine N-methyltransferase EZH2 (Mus musculus) (UniProt Q61188); experiment: Inhibition of EZH2 in mouse MOVAS cells assessed as elevation of LC3-II expression at 5 uM by Western blot analysis; format: cell-based; outline: as §1
[33] = molecular target: Histone-lysine N-methyltransferase EZH2 (Mus musculus) (UniProt Q61188); experiment: Inhibition of EZH2 in mouse MOVAS cells assessed as appearance of double-membraned vacuole containing fragments of cytoplasmic component in presence of rapamycin by transmission electron microscopy; format: cell-based
Outline: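 MOVAS cells treated with inhibitor or lentivirus, with rapamycin at 150 nM. Fixed in cold 2.5% glutaraldehyde for 30 min, then further fixed overnight at 4 °C, dehydrated in ethanol and acetone, and embedded in epoxy resin. 60-nm sections stained with uranyl acetate and lead citrate and imaged by TEM for double-membraned autophagic vacuoles.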

[34] = molecular target: Histone-lysine N-methyltransferase EZH2 (Mus musculus) (UniProt Q61188); experiment: Inhibition of EZH2 in mouse MOVAS cells assessed as effect on S6 phosphorylation at 5 uM measured after 24 hrs by Western blot analysis; format: cell-based; outline: as §1
[35] = molecular target: Histone-lysine N-methyltransferase EZH2 (Mus musculus) (UniProt Q61188); experiment: Inhibition of EZH2 in mouse VSMC cells assessed as reduction in cell count at 5 uM for 24 hrs by light microscopic analysis; format: cell-based; settings: MOVAS
[36] = molecular target: Histone-lysine N-methyltransferase EZH2 (Mus musculus) (UniProt Q61188); experiment: Inhibition of EZH2 in mouse MOVAS cells over-expressing AKT assessed as reduction in H3K27me2 level at 5 uM measured after 24 hrs by Western blot analysis; format: cell-based; outline: as §1
[37] = Induction of apoptosis in mouse MOVAS cells assessed as late apoptotic cells by flow cytometry; format: functional; outline: as §3
MOVAS [38] = experiment: Cell cycle arrest in mouse MOVAS cells assessed as effect on G0/G1-phase cell population by flow cytometry; format: functional, cell-based; outline: as §5
MOVAS [39] = experiment: Cell cycle arrest in mouse MOVAS cells assessed as effect on S-phase cell population by flow cytometry; format: functional, cell-based; outline: as §5
[40] = Induction of apoptosis in mouse MOVAS cells assessed as early apoptotic cells by flow cytometry; format: functional; outline: as §3
MOVAS [41] = experiment: Cell cycle arrest in mouse MOVAS cells assessed as effect on G2/M-phase cell population by flow cytometry; format: functional, cell-based; outline: as §5

Sequence of Histone-lysine N-methyltransferase EZH2 (Mus musculus) (Q61188 whole entry): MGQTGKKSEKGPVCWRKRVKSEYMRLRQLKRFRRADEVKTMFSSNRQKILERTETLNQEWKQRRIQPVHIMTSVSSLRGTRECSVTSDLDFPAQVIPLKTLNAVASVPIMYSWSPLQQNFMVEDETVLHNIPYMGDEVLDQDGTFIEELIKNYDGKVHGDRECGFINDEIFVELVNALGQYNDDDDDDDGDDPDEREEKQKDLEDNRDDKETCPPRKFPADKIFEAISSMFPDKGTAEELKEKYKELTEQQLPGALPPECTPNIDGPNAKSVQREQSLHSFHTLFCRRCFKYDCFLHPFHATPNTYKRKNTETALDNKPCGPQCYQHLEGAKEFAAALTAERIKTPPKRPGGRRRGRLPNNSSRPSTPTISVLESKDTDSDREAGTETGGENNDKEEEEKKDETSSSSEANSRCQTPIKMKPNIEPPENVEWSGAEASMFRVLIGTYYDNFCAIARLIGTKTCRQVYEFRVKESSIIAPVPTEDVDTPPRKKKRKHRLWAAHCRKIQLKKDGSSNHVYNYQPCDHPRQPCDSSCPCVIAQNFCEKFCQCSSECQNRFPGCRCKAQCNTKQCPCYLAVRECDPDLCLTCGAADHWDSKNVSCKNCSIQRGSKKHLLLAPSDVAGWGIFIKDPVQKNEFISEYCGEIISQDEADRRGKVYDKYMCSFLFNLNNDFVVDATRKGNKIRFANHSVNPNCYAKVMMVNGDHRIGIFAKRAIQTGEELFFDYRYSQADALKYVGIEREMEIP

CCCc1cc(C)[nH]c(=O)c1CNC(=O)c1cc(-c2ccc(N3CCN(C(C)C)CC3)nc2)cc2c1cnn2C(C)C
8.67%: Activity [9]
6.11%: Activity [10]
active: inhibition [2] | inhibition [3] | inhibition [4] | inhibition [5] | inhibition [15] | inhibition [16] | inhibition [17] | inhibition [18] | inhibition [22] | inhibition [23] | inhibition [24] | inhibition [25] | inhibition [29] | inhibition [30] | inhibition [32] | inhibition [33] | inhibition [35] | inhibition [36]
inactive: inhibition [1] | inhibition [6] | inhibition [7] | inhibition [8] | inhibition [11] | inhibition [12] | inhibition [13] | inhibition [14] | Activity (MOVAS [19]) | Activity (MOVAS [20]) | Activity (MOVAS [21]) | inhibition [26] | inhibition [27] | inhibition [28] | inhibition [31] | inhibition [34]

C[S+](C)[O-] [DIMETHYL SULFOXIDE]
9.76%: Activity [40]
inactive: Activity (MOVAS [38]) | Activity (MOVAS [39]) | Activity (MOVAS [41])
5.96%: Activity [37]
